Rows were chosen to be rich in hits. Some 3.1% of all compounds tested hit in one or more screens of this group.
MEKK3 PB1 HTS: raises or lowers MEK5 binding to the human MEKK3 PB1 domain; Q99759; bead-based flow cytometry, Alexa488-MEK5 binding to MEKK3; actives lie on both sides; 0 = blocked by unlabeled MEK5, 100 = vehicle; binding response (% of control), % at 10 µM; hit rate 1.4% among 290,000; AID 1529;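 active means binding response more than 3 SD above or below the average of its plate-row segment, actives on both sides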;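 further: Alexa488 bead fluorescence after subtracting the streptavidin-only scavenger bead signal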
Target sequence (Q99759 whole entry, looked up, the tested form may be a part): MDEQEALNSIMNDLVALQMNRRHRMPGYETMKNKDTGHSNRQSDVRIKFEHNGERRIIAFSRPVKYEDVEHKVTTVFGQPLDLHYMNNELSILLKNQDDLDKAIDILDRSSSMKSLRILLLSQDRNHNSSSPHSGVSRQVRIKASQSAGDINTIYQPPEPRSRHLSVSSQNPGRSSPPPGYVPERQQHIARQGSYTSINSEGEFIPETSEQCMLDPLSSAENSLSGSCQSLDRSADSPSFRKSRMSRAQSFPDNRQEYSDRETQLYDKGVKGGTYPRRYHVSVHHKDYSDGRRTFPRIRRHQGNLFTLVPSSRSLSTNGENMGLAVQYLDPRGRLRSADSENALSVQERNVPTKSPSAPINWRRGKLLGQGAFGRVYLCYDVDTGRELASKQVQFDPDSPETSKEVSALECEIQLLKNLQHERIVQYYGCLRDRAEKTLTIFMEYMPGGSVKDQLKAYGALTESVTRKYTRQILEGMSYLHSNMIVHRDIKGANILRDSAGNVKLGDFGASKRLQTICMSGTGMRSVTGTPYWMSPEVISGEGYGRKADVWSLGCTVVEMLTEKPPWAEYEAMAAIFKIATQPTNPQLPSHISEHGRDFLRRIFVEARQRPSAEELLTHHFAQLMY
PREPL inhibitor: human PREPL enzyme inhibition; Q4J6C6; recombinant PREPL, fluorescence polarization activity-based probe; inhibition, % at 5.96 µM; hit rate 0.68% among 320,000; in the data active means inhibition above about 43%
UBC13 polyUb: inhibitors of human UBC13 polyubiquitin chain formation | P61088 | AID 485273 | inhibition, % at 20 µM | hit rate 0.47% among 330,000 | TR-FRET; in the data active means inhibition above about 45%, passing the limit was not always enough
Apaf1 inhib: blocks human Apaf-1 apoptosome activity. O14727. inhibition, % at 20 µM. AID 489030. reconstituted apoptosome caspase-3 activity, DEVD-Rh110 fluorescence. hit rate 0.71% among 330,000; active means inhibition of at least 40% at 20 µM
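Material: reconstituted apoptosome with Apaf-1, cytochrome c, caspase-9, procaspase-3, dATP; medium: pH 7.5 Hepes buffer with CHAPS, BSA, DTT; also added: cytochrome c and DEVD-Rh110 substrate; timing: 30 min plus 50 min, RT; signal: Rh110 fluorescence intensity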
MEKK2 mut-MEK5: signal of MEK5 binding to mutant human MEKK2 PB1 domain; bead flow cytometry, Alexa488-MEK5 binding to MEKK2 mutant; percent response, % at 10 µM; hit rate 0.35% among 290,000; AID 1530; in the data active means percent response above about 24%, passing the limit was not always enough
MEKK2wt PB1 HTS: raises or lowers MEK5 binding to wildtype human MEKK2 PB1 domain | bead flow cytometry, Alexa488-MEK5 binding to MEKK2 WT; actives lie on both sides | binding response (% of control), % at 10 µM | Q9Y2U5 | hit rate 1.1% among 290,000; in the data active means binding response below about 67% or above about 130%
MEKK2wt confirm: raises or lowers MEK5 binding to wildtype human MEKK2, retest. hit rate 2.4% among 5,900. binding response (% of control), % at 10 µM. bead flow cytometry, Alexa488-MEK5 binding to MEKK2 WT; actives lie on both sides. shares compounds with MEKK3 PB1 HTS; in the data active means binding response below about 16% or above about 210%; inactive means in between
MEKK2mut-MEK5: signal of MEK5 binding to mutant human MEKK2, retest; shares compounds with MEKK3 PB1 HTS; bead flow cytometry, Alexa488-MEK5 binding to MEKK2 mutant; percent response, % at 10 µM; hit rate 2% among 5,900; in the data active means percent response mostly above about 71%, no sharp cut-off; inactive means mostly below about 38%;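 further: higher means compound restores mutant binding toward wildtype level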
MEKK3-MEK5 inh: confirmation of inhibitors of MEK5 binding to human MEKK3. shares compounds with MEKK3 PB1 HTS. bead flow cytometry, Alexa488-MEK5 binding to MEKK3; stronger effect = lower value. binding response (% of control), % at 10 µM. hit rate 1.8% among 5,900;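 active means binding response below 72% of control, or above a set upper limit, though filed actives all read lower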
Large screens that a line does not name were inactive (follow-up assays come after a bar, where shown); [ ] = another dose, or the depositor's remark.

COc1ccc(C(CC(=O)N2CCOCC2)c2c(O)cc(OC)cc2OC)cc1 (centres undefined)	MEKK3 PB1 HTS 133.0, MEKK2wt PB1 HTS 165.0 | MEKK2wt confirm inactive | MEKK2mut-MEK5 inactive | MEKK3-MEK5 inh inactive
COc1ccc(CNC(=O)C(c2ccncc2)N(C(=O)Cc2cccs2)c2ccc(C)cc2)cc1 (centres undefined)	MEKK3 PB1 HTS 81.0[inhibitor] | MEKK2wt confirm inactive | MEKK2mut-MEK5 inactive | MEKK3-MEK5 inh inactive
O=[N+]([O-])c1ccc(N/N=C/c2cn(-c3ccccc3)nc2-c2ccccc2)cc1	MEKK2 mut-MEK5 27, MEKK2wt PB1 HTS 11 | MEKK2wt confirm inactive | MEKK2mut-MEK5 inactive | MEKK3-MEK5 inh inactive
Cc1ccc(Cl)cc1N1CCN(S(=O)(=O)c2c(C)[nH]c(C)c2C(=O)N2CCCCC2)CC1	none
c1ccc(N2CCN(c3nc4ccccc4[nH]3)CC2)nc1	MEKK3 PB1 HTS 74[inhibitor] | MEKK2wt confirm inactive | MEKK2mut-MEK5 inactive | MEKK3-MEK5 inh inactive
Cc1ccc(NCC(=O)N/N=C/c2cccc(Oc3ccccc3)c2)cc1	MEKK3 PB1 HTS 134.0 | MEKK2wt confirm inactive | MEKK2mut-MEK5 inactive | MEKK3-MEK5 inh inactive
CCOP(=O)(c1ccccc1)C(O)c1ccc(F)cc1 (centres undefined)	MEKK3 PB1 HTS 144.0 | MEKK2wt confirm inactive | MEKK2mut-MEK5 inactive | MEKK3-MEK5 inh inactive
CS(=O)(=O)Nc1ccc(C2=NN(S(C)(=O)=O)C(c3ccc4nccnc4c3)C2)cc1 (centres undefined)	MEKK3 PB1 HTS 3.0[inhibitor] (no result: MEKK2 mut-MEK5, MEKK2wt PB1 HTS) | MEKK2wt confirm inactive | MEKK2mut-MEK5 inactive | MEKK3-MEK5 inh inactive
Cc1c(C(=O)Nc2c(C)n(C)n(-c3ccccc3)c2=O)oc2ccc(Cl)cc12	none
NS(=O)(=O)c1ccc(CCNC(=O)c2ccc(Cl)s2)cc1	none
OC(CN1CCNCC1)Cn1ccc2ccccc21 (centres undefined)	PREPL inhibitor 60.3, MEKK2 mut-MEK5 35.0 | MEKK2wt confirm inactive | MEKK2mut-MEK5 inactive | MEKK3-MEK5 inh inactive
O=C1OC(c2cccs2)=N/C1=C/c1ccc(-c2cccc(C(=O)O)c2)o1	none (no result: PREPL inhibitor, UBC13 polyUb, Apaf1 inhib)
CC(=O)Nc1c(-c2cc(=O)oc3cc(C)ccc23)oc2ccccc12	none (no result: PREPL inhibitor)
O=C(NCc1cn(-c2ccccc2)nc1-c1ccccc1)c1ccc([N+](=O)[O-])cc1	MEKK3 PB1 HTS 131 | MEKK2wt confirm inactive | MEKK2mut-MEK5 inactive | MEKK3-MEK5 inh inactive
CCOc1ccc(S(=O)(=O)N2CCC(C(=O)NCCc3ccc(S(N)(=O)=O)cc3)CC2)cc1	none
Cc1nn(C)c(C(=O)N2CCN(C(=O)c3ccco3)CC2)c1Br	MEKK2wt PB1 HTS 34[inhibitor] | MEKK2wt confirm inactive | MEKK2mut-MEK5 inactive | MEKK3-MEK5 inh inactive
Cc1ccccc1N=C/C=C1\N(C)c2ccccc2C1(C)C	none
CCN(CC)CCCNC(=O)c1cc2c(Cl)nc3ccccc3c2s1	MEKK2 mut-MEK5 54.0, MEKK2wt PB1 HTS 152.0 | MEKK2wt confirm inactive | MEKK2mut-MEK5 inactive | MEKK3-MEK5 inh inactive
O=[N+]([O-])c1cccc(-c2nn(-c3ccccc3)cc2CO)c1	none
CC(C)(Oc1ccc(Cl)cc1)C(=O)NCc1ccc(S(N)(=O)=O)cc1	none
COc1cc(/C=N/N=C2/NC(=O)C(CC(=O)O)S2)ccc1OCc1ccc(Cl)cc1 (centres undefined)	none
Cc1ccc(C)c(CN2CCSCC2)c1	none
Cc1cc(C(=O)NNC(=O)c2ccc(C)s2)c(C)o1	none (no result: MEKK3 PB1 HTS, MEKK2 mut-MEK5, MEKK2wt PB1 HTS)
CN(C)CCCN(C(=O)c1ccc(S(=O)(=O)N(C)C2CCCCC2)cc1)c1nc2ccc(Br)cc2s1	MEKK2 mut-MEK5 32, MEKK2wt PB1 HTS 195 | MEKK2wt confirm inactive | MEKK2mut-MEK5 inactive | MEKK3-MEK5 inh inactive
COc1ccc2cc(C(C)C(=O)N3CCC(C)CC3)ccc2c1 (centres undefined)	none
CCn1cc(CNC(=O)CSc2nc(-c3ccc(OC)c(OC)c3)cc(C(F)(F)F)n2)c(C)n1	none
NS(=O)(=O)c1cc(Cl)c(NC(=O)COC(=O)c2ccccn2)c(Cl)c1	none (no result: MEKK3 PB1 HTS, MEKK2 mut-MEK5, MEKK2wt PB1 HTS)

Screens deposited in PubChem BioAssay by several laboratories.
